# Measured values reported in ChEMBL document CHEMBL4261538, “Synthesis and molecular docking studies of xanthone attached amino acids as potential antimicrobial and anti-inflammatory agents” (Medchemcomm, 2017).
# Legend:
# Staphylococcus aureus [1] = assay: Antibacterial activity against Staphylococcus aureus at 100 ug/ml incubated for 24 hrs by agar well diffusion method; type: functional; conditions: read-out: DIZ
# How it was run: (§1)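 Bacteria grown in nutrient broth at 37 °C for 24 h, then subcultured at room temperature. Compounds dissolved in DMSO at 5 mg mL⁻¹ and 5–20 µL added to 6 mm wells, giving 25, 50, 75, 100 µg per well. Gentamicin was the positive control and DMSO the negative control. Plates held at 37 °C for 24 h, then inhibition zone diameter (mm) measured. Values are means of three determinations.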
# Bacillus subtilis [2] = assay: Antibacterial activity against Bacillus subtilis at 25 ug/ml incubated for 24 hrs by agar well diffusion method; type: functional; conditions: read-out: DIZ; how it was run: as §1
# Bacillus subtilis [3] = assay: Antibacterial activity against Bacillus subtilis at 75 ug/ml incubated for 24 hrs by agar well diffusion method; type: functional; conditions: read-out: DIZ; how it was run: as §1
# Fusarium oxysporum [4] = assay: Antifungal activity against Fusarium oxysporum at 50 ug/ml incubated for 48 hrs by agar well diffusion method; type: functional; conditions: read-out: DIZ
# How it was run: (§2)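 Compounds dissolved in DMSO at 5 mg mL⁻¹ and 5–20 µL added to 6 mm wells, giving 25, 50, 75, 100 µg per well. Bavistin was the positive control and DMSO the negative control. Plates incubated at 28 °C for 48 h, then inhibition zone diameter (mm) measured. Values are means of three determinations.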
# Staphylococcus aureus [5] = assay: Antibacterial activity against Staphylococcus aureus at 50 ug/ml incubated for 24 hrs by agar well diffusion method; type: functional; conditions: read-out: DIZ; how it was run: as §1
# Fusarium oxysporum [6] = assay: Antifungal activity against Fusarium oxysporum at 75 ug/ml incubated for 48 hrs by agar well diffusion method; type: functional; conditions: read-out: DIZ; how it was run: as §2
# Aspergillus niger [7] = assay: Antifungal activity against Aspergillus niger at 50 ug/ml incubated for 48 hrs by agar well diffusion method; type: functional; conditions: read-out: DIZ; how it was run: as §2
# Klebsiella pneumoniae [8] = assay: Antibacterial activity against Klebsiella pneumoniae at 75 ug/ml incubated for 24 hrs by agar well diffusion method; type: functional; conditions: read-out: DIZ; how it was run: as §1
# Klebsiella pneumoniae [9] = assay: Antibacterial activity against Klebsiella pneumoniae at 25 ug/ml incubated for 24 hrs by agar well diffusion method; type: functional; conditions: read-out: DIZ; how it was run: as §1
# Candida albicans [10] = assay: Antifungal activity against Candida albicans at 25 ug/ml incubated for 48 hrs by agar well diffusion method; type: functional; conditions: read-out: DIZ; how it was run: as §2
# Escherichia coli [11] = assay: Antibacterial activity against Escherichia coli at 75 ug/ml incubated for 24 hrs by agar well diffusion method; type: functional; conditions: read-out: DIZ; how it was run: as §1
# Aspergillus niger [12] = assay: Antifungal activity against Aspergillus niger at 25 ug/ml incubated for 48 hrs by agar well diffusion method; type: functional; conditions: read-out: DIZ; how it was run: as §2
# Bacillus subtilis [13] = assay: Antibacterial activity against Bacillus subtilis at 50 ug/ml incubated for 24 hrs by agar well diffusion method; type: functional; conditions: read-out: DIZ; how it was run: as §1
# Escherichia coli [14] = assay: Antibacterial activity against Escherichia coli at 25 ug/ml incubated for 24 hrs by agar well diffusion method; type: functional; conditions: read-out: DIZ; how it was run: as §1
# Escherichia coli [15] = assay: Antibacterial activity against Escherichia coli at 50 ug/ml incubated for 24 hrs by agar well diffusion method; type: functional; conditions: read-out: DIZ; how it was run: as §1
# Klebsiella pneumoniae [16] = assay: Antibacterial activity against Klebsiella pneumoniae at 50 ug/ml incubated for 24 hrs by agar well diffusion method; type: functional; conditions: read-out: DIZ; how it was run: as §1
# Klebsiella pneumoniae [17] = assay: Antibacterial activity against Klebsiella pneumoniae at 100 ug/ml incubated for 24 hrs by agar well diffusion method; type: functional; conditions: read-out: DIZ; how it was run: as §1
# Staphylococcus aureus [18] = assay: Antibacterial activity against Staphylococcus aureus at 75 ug/ml incubated for 24 hrs by agar well diffusion method; type: functional; conditions: read-out: DIZ; how it was run: as §1
# Aspergillus niger [19] = assay: Antifungal activity against Aspergillus niger at 100 ug/ml incubated for 48 hrs by agar well diffusion method; type: functional; conditions: read-out: DIZ; how it was run: as §2
# Candida albicans [20] = assay: Antifungal activity against Candida albicans at 50 ug/ml incubated for 48 hrs by agar well diffusion method; type: functional; conditions: read-out: DIZ; how it was run: as §2
# Aspergillus niger [21] = assay: Antifungal activity against Aspergillus niger at 75 ug/ml incubated for 48 hrs by agar well diffusion method; type: functional; conditions: read-out: DIZ; how it was run: as §2
# Escherichia coli [22] = assay: Antibacterial activity against Escherichia coli at 100 ug/ml incubated for 24 hrs by agar well diffusion method; type: functional; conditions: read-out: DIZ; how it was run: as §1
# Fusarium oxysporum [23] = assay: Antifungal activity against Fusarium oxysporum at 25 ug/ml incubated for 48 hrs by agar well diffusion method; type: functional; conditions: read-out: DIZ; how it was run: as §2
# Erythrocyte = assay: Anti-inflammatory activity in human RBC assessed as inhibition of hypotonic solution-induced hemolysis after 10 mins by spectrophotometric method; type: functional, cell-based
# How it was run: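 Human blood (heparinized) washed with 0.9% saline, packed cells made into a 40% v/v stock in isotonic phosphate buffer (154 mM NaCl, 10 mM sodium phosphate, pH 7.4). Stock RBC mixed with hypotonic buffer (50 mM NaCl, 10 mM phosphate, pH 7.4) plus sample at 20–100 µg mL⁻¹.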
# Fusarium oxysporum [24] = assay: Antifungal activity against Fusarium oxysporum at 100 ug/ml incubated for 48 hrs by agar well diffusion method; type: functional; conditions: read-out: DIZ; how it was run: as §2
# Candida albicans [25] = assay: Antifungal activity against Candida albicans at 100 ug/ml incubated for 48 hrs by agar well diffusion method; type: functional; conditions: read-out: DIZ; how it was run: as §2
# Candida albicans [26] = assay: Antifungal activity against Candida albicans at 75 ug/ml incubated for 48 hrs by agar well diffusion method; type: functional; conditions: read-out: DIZ; how it was run: as §2
# Bacillus subtilis [27] = assay: Antibacterial activity against Bacillus subtilis at 100 ug/ml incubated for 24 hrs by agar well diffusion method; type: functional; conditions: read-out: DIZ; how it was run: as §1
# Staphylococcus aureus [28] = assay: Antibacterial activity against Staphylococcus aureus at 25 ug/ml incubated for 24 hrs by agar well diffusion method; type: functional; conditions: read-out: DIZ; how it was run: as §1
SMILES,zone of inhibition at 100 µg/mL (Staphylococcus aureus [1]),zone of inhibition at 25 µg/mL (Bacillus subtilis [2]),zone of inhibition at 75 µg/mL (Bacillus subtilis [3]),zone of inhibition at 50 µg/mL (Fusarium oxysporum [4]),zone of inhibition at 50 µg/mL (Staphylococcus aureus [5]),zone of inhibition at 75 µg/mL (Fusarium oxysporum [6]),zone of inhibition at 50 µg/mL (Aspergillus niger [7]),zone of inhibition at 75 µg/mL (Klebsiella pneumoniae [8]),zone of inhibition at 25 µg/mL (Klebsiella pneumoniae [9]),zone of inhibition at 25 µg/mL (Candida albicans [10]),zone of inhibition at 75 µg/mL (Escherichia coli [11]),zone of inhibition at 25 µg/mL (Aspergillus niger [12]),zone of inhibition at 50 µg/mL (Bacillus subtilis [13]),zone of inhibition at 25 µg/mL (Escherichia coli [14]),zone of inhibition at 50 µg/mL (Escherichia coli [15]),zone of inhibition at 50 µg/mL (Klebsiella pneumoniae [16]),zone of inhibition at 100 µg/mL (Klebsiella pneumoniae [17]),zone of inhibition at 75 µg/mL (Staphylococcus aureus [18]),zone of inhibition at 100 µg/mL (Aspergillus niger [19]),zone of inhibition at 50 µg/mL (Candida albicans [20]),other results
C[C@H](NC(=O)OC(C)(C)C)C(=O)Oc1ccc2c(=O)c3ccccc3oc2c1,19 mm,8 mm,19 mm,10 mm,10 mm,14 mm,12 mm,19 mm,6 mm,7 mm,20 mm,8 mm,14 mm,17 mm,14 mm,13 mm,22 mm,14 mm,18 mm,12 mm,zone of inhibition at 75 µg/mL (Aspergillus niger [21]): 15 mm; zone of inhibition at 100 µg/mL (Escherichia coli [22]): 23 mm; zone of inhibition at 25 µg/mL (Fusarium oxysporum [23]): 6 mm; IC50 (Erythrocyte): 70 µg/mL; zone of inhibition at 100 µg/mL (Fusarium oxysporum [24]): 18 mm; zone of inhibition at 100 µg/mL (Candida albicans [25]): 17 mm; zone of inhibition at 75 µg/mL (Candida albicans [26]): 15 mm; zone of inhibition at 100 µg/mL (Bacillus subtilis [27]): 22 mm; zone of inhibition at 25 µg/mL (Staphylococcus aureus [28]): 6 mm
CC(C)(C)OC(=O)N[C@@H](CS)C(=O)Oc1ccc2c(=O)c3ccccc3oc2c1,34 mm,20 mm,29 mm,24 mm,28 mm,30 mm,26 mm,30 mm,18 mm,17 mm,30 mm,18 mm,26 mm,18 mm,26 mm,24 mm,34 mm,32 mm,34 mm,22 mm,zone of inhibition at 75 µg/mL (Aspergillus niger [21]): 31 mm; zone of inhibition at 100 µg/mL (Escherichia coli [22]): 34 mm; zone of inhibition at 25 µg/mL (Fusarium oxysporum [23]): 18 mm; IC50 (Erythrocyte): 32 µg/mL; zone of inhibition at 100 µg/mL (Fusarium oxysporum [24]): 35 mm; zone of inhibition at 100 µg/mL (Candida albicans [25]): 34 mm; zone of inhibition at 75 µg/mL (Candida albicans [26]): 28 mm; zone of inhibition at 100 µg/mL (Bacillus subtilis [27]): 34 mm; zone of inhibition at 25 µg/mL (Staphylococcus aureus [28]): 20 mm
CC(C)C[C@H](NC(=O)OC(C)(C)C)C(=O)Oc1ccc2c(=O)c3ccccc3oc2c1,22 mm,11 mm,20 mm,12 mm,13 mm,15 mm,15 mm,14 mm,8 mm,8 mm,17 mm,10 mm,16 mm,4 mm,10 mm,11 mm,20 mm,17 mm,22 mm,11 mm,zone of inhibition at 75 µg/mL (Aspergillus niger [21]): 18 mm; zone of inhibition at 100 µg/mL (Escherichia coli [22]): 21 mm; zone of inhibition at 25 µg/mL (Fusarium oxysporum [23]): 10 mm; IC50 (Erythrocyte): 64 µg/mL; zone of inhibition at 100 µg/mL (Fusarium oxysporum [24]): 19 mm; zone of inhibition at 100 µg/mL (Candida albicans [25]): 20 mm; zone of inhibition at 75 µg/mL (Candida albicans [26]): 16 mm; zone of inhibition at 100 µg/mL (Bacillus subtilis [27]): 24 mm; zone of inhibition at 25 µg/mL (Staphylococcus aureus [28]): 7 mm
C[C@H](N)C(=O)Oc1ccc2c(=O)c3ccccc3oc2c1.Cl,22 mm,11 mm,19 mm,10 mm,13 mm,16 mm,12 mm,23 mm,8 mm,7 mm,22 mm,8 mm,16 mm,15 mm,19 mm,16 mm,28 mm,19 mm,18 mm,12 mm,zone of inhibition at 75 µg/mL (Aspergillus niger [21]): 15 mm; zone of inhibition at 100 µg/mL (Escherichia coli [22]): 26 mm; zone of inhibition at 25 µg/mL (Fusarium oxysporum [23]): 6 mm; IC50 (Erythrocyte): 78 µg/mL; zone of inhibition at 100 µg/mL (Fusarium oxysporum [24]): 18 mm; zone of inhibition at 100 µg/mL (Candida albicans [25]): 17 mm; zone of inhibition at 75 µg/mL (Candida albicans [26]): 15 mm; zone of inhibition at 100 µg/mL (Bacillus subtilis [27]): 23 mm; zone of inhibition at 25 µg/mL (Staphylococcus aureus [28]): 9 mm
CC[C@H](C)[C@H](N)C(=O)Oc1ccc2c(=O)c3ccccc3oc2c1.Cl,23 mm,11 mm,20 mm,15 mm,12 mm,19 mm,15 mm,18 mm,8 mm,10 mm,18 mm,10 mm,17 mm,10 mm,13 mm,13 mm,24 mm,19 mm,23 mm,14 mm,zone of inhibition at 75 µg/mL (Aspergillus niger [21]): 18 mm; zone of inhibition at 100 µg/mL (Escherichia coli [22]): 22 mm; zone of inhibition at 25 µg/mL (Fusarium oxysporum [23]): 11 mm; IC50 (Erythrocyte): 68 µg/mL; zone of inhibition at 100 µg/mL (Fusarium oxysporum [24]): 21 mm; zone of inhibition at 100 µg/mL (Candida albicans [25]): 20 mm; zone of inhibition at 75 µg/mL (Candida albicans [26]): 16 mm; zone of inhibition at 100 µg/mL (Bacillus subtilis [27]): 24 mm; zone of inhibition at 25 µg/mL (Staphylococcus aureus [28]): 7 mm
CSCC[C@H](N)C(=O)Oc1ccc2c(=O)c3ccccc3oc2c1.Cl,28 mm,15 mm,25 mm,17 mm,19 mm,19 mm,18 mm,29 mm,17 mm,12 mm,25 mm,11 mm,20 mm,17 mm,21 mm,24 mm,33 mm,22 mm,24 mm,17 mm,zone of inhibition at 75 µg/mL (Aspergillus niger [21]): 21 mm; zone of inhibition at 100 µg/mL (Escherichia coli [22]): 29 mm; zone of inhibition at 25 µg/mL (Fusarium oxysporum [23]): 13 mm; IC50 (Erythrocyte): 34 µg/mL; zone of inhibition at 100 µg/mL (Fusarium oxysporum [24]): 22 mm; zone of inhibition at 100 µg/mL (Candida albicans [25]): 23 mm; zone of inhibition at 75 µg/mL (Candida albicans [26]): 21 mm; zone of inhibition at 100 µg/mL (Bacillus subtilis [27]): 31 mm; zone of inhibition at 25 µg/mL (Staphylococcus aureus [28]): 17 mm
